Data as given in ChEMBL document CHEMBL2040727, “Substituted thiazoles VI. Synthesis and antitumor activity of new 2-acetamido- and 2 or 3-propanamido-thiazole analogs” (2012).

test system: SK-OV-3; experiment: Growth inhibition of human SKOV3 cells at 10 uM after 48 hrs by coulter counter analysis; type: functional; settings: SK-OV-3, 48 h, read-out: GI
Summary of the method: (§1)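 Single-dose NCI 60-line panel screen of test compounds. Cells grown in RPMI 1640 with 10% FBS. Compounds dissolved in DMSO, then diluted in phosphate buffer saline (final DMSO below 1%). Wells run in duplicate at 6 × 10⁴ cells/ml. Controls held PBS and DMSO at matching dilutions. Incubation 48 h at 37 °C under humidified 5% CO2. Cells diluted tenfold in saline and counted by Coulter counter. Percent growth inhibition taken from mean-graph of treated-cell growth.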

| Structure (SMILES) | inhibition of growth at 10 µM [%] |
| --- | --- |
| CC(C(=O)Nc1nccs1)N1CCN(C)CC1 (stereo not drawn) | < 10 |
| Cc1csc(NC(=O)C(C)N2CCN(C)CC2)n1 (stereo not drawn) | < 10 |

test system: PC-3; experiment: Growth inhibition of human PC3 cells at 10 uM after 48 hrs by coulter counter analysis; type: functional; settings: PC-3, 48 h, read-out: GI; summary of the method: as §1

| Structure (SMILES) | inhibition of growth at 10 µM [%] |
| --- | --- |
| CC(C(=O)Nc1nccs1)N1CCN(C)CC1 (stereo not drawn) | < 10 |
| Cc1csc(NC(=O)C(C)N2CCN(C)CC2)n1 (stereo not drawn) | < 10 |

test system: A549; experiment: Growth inhibition of human A549/ATCC cells at 10 uM after 48 hrs by coulter counter analysis; type: functional; settings: A549, 48 h, read-out: GI; summary of the method: as §1

| Structure (SMILES) | inhibition of growth at 10 µM [%] |
| --- | --- |
| CC(C(=O)Nc1nccs1)N1CCN(C)CC1 (stereo not drawn) | < 10 |
| Cc1csc(NC(=O)C(C)N2CCN(C)CC2)n1 (stereo not drawn) | < 10 |

test system: NCI-H23; experiment: Growth inhibition of human NCI-H23 cells at 10 uM after 48 hrs by coulter counter analysis; type: functional; settings: NCI-H23, 48 h, read-out: GI; summary of the method: as §1

| Structure (SMILES) | inhibition of growth at 10 µM [%] |
| --- | --- |
| CC(C(=O)Nc1nccs1)N1CCN(C)CC1 (stereo not drawn) | < 10 |
| Cc1csc(NC(=O)C(C)N2CCN(C)CC2)n1 (stereo not drawn) | 19.8 |

test system: HCT-116; experiment: Growth inhibition of human HCT116 cells at 10 uM after 48 hrs by coulter counter analysis; type: functional; settings: HCT-116, 48 h, read-out: GI; summary of the method: as §1

| Structure (SMILES) | inhibition of growth at 10 µM [%] |
| --- | --- |
| CC(C(=O)Nc1nccs1)N1CCN(C)CC1 (stereo not drawn) | < 10 |
| Cc1csc(NC(=O)C(C)N2CCN(C)CC2)n1 (stereo not drawn) | 30.1 |

test system: DU-145; experiment: Growth inhibition of human DU145 cells at 10 uM after 48 hrs by coulter counter analysis; type: functional; settings: DU-145, 48 h, read-out: GI; summary of the method: as §1

| Structure (SMILES) | inhibition of growth at 10 µM [%] |
| --- | --- |
| CC(C(=O)Nc1nccs1)N1CCN(C)CC1 (stereo not drawn) | < 10 |
| Cc1csc(NC(=O)C(C)N2CCN(C)CC2)n1 (stereo not drawn) | < 10 |

test system: U-251; experiment: Growth inhibition of human U251 cells at 10 uM after 48 hrs by coulter counter analysis; type: functional; settings: U-251, 48 h, read-out: GI
Summary of the method: (§2)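 Single-dose screen in the NCI 60 cell line panel. Cells grown in RPMI 1640 with 10% FBS. Compounds dissolved in DMSO and diluted in phosphate buffered saline, final DMSO under 1%. Duplicate wells seeded from culture at 6 × 10⁴ cells/ml. Incubated 48 h at 37 °C, humidified, 5% CO2. Cells diluted tenfold in saline and Coulter-counted. Percent growth inhibition computed against PBS/DMSO controls.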

| Structure (SMILES) | inhibition of growth at 10 µM [%] |
| --- | --- |
| CC(C(=O)Nc1nccs1)N1CCN(C)CC1 (stereo not drawn) | < 10 |
| Cc1csc(NC(=O)C(C)N2CCN(C)CC2)n1 (stereo not drawn) | 23.5 |

test system: HL-60(TB); experiment: Growth inhibition of human HL-60(TB) cells at 10 uM after 48 hrs by coulter counter analysis; type: functional; settings: HL-60, 48 h, read-out: GI
Summary of the method: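 Cells grown in RPMI 1640 with 10% FBS. Compound was dissolved in DMSO and diluted in PBS (under 1% DMSO final), then added in duplicate wells to culture at 6 × 10⁴ cells/ml. PBS/DMSO vehicle controls were included. Incubated at 37 °C, humidified 5% CO₂, for 48 h. Cells were diluted 10-fold in saline and Coulter-counted. Single-dose NCI-60 screen, read as percent growth inhibition.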

| Structure (SMILES) | inhibition of growth at 10 µM [%] |
| --- | --- |
| CC(C(=O)Nc1nccs1)N1CCN(C)CC1 (stereo not drawn) | 11.2 |
| Cc1csc(NC(=O)C(C)N2CCN(C)CC2)n1 (stereo not drawn) | < 10 |

test system: HOP-62; experiment: Growth inhibition of human HOP62 cells at 10 uM after 48 hrs by coulter counter analysis; type: functional; settings: HOP-62, 48 h, read-out: GI; summary of the method: as §1

| Structure (SMILES) | inhibition of growth at 10 µM [%] |
| --- | --- |
| CC(C(=O)Nc1nccs1)N1CCN(C)CC1 (stereo not drawn) | < 10 |
| Cc1csc(NC(=O)C(C)N2CCN(C)CC2)n1 (stereo not drawn) | 10.9 |

test system: SNB-75; experiment: Growth inhibition of human SNB75 cells at 10 uM after 48 hrs by coulter counter analysis; type: functional; settings: SNB-75, 48 h, read-out: GI; summary of the method: as §2

| Structure (SMILES) | inhibition of growth at 10 µM [%] |
| --- | --- |
| CC(C(=O)Nc1nccs1)N1CCN(C)CC1 (stereo not drawn) | 15.5 |
| Cc1csc(NC(=O)C(C)N2CCN(C)CC2)n1 (stereo not drawn) | < 10 |

test system: UACC-257; experiment: Growth inhibition of human UACC257 cells at 10 uM after 48 hrs by coulter counter analysis; type: functional; settings: UACC-257, 48 h, read-out: GI; summary of the method: as §2

| Structure (SMILES) | inhibition of growth at 10 µM [%] |
| --- | --- |
| CC(C(=O)Nc1nccs1)N1CCN(C)CC1 (stereo not drawn) | < 10 |
| Cc1csc(NC(=O)C(C)N2CCN(C)CC2)n1 (stereo not drawn) | < 10 |

test system: EKVX; experiment: Growth inhibition of human EKVX cells at 10 uM after 48 hrs by coulter counter analysis; type: functional; settings: read-out: GI; summary of the method: as §1

| Structure (SMILES) | inhibition of growth at 10 µM [%] |
| --- | --- |
| CC(C(=O)Nc1nccs1)N1CCN(C)CC1 (stereo not drawn) | < 10 |
| Cc1csc(NC(=O)C(C)N2CCN(C)CC2)n1 (stereo not drawn) | < 10 |

test system: MOLT-4; experiment: Growth inhibition of human MOLT4 cells at 10 uM after 48 hrs by coulter counter analysis; type: functional; settings: MOLT-4, 48 h, read-out: GI; summary of the method: as §1

| Structure (SMILES) | inhibition of growth at 10 µM [%] |
| --- | --- |
| CC(C(=O)Nc1nccs1)N1CCN(C)CC1 (stereo not drawn) | < 10 |
| Cc1csc(NC(=O)C(C)N2CCN(C)CC2)n1 (stereo not drawn) | 12.1 |

test system: HT-29; experiment: Growth inhibition of human HT-29 cells at 10 uM after 48 hrs by coulter counter analysis; type: functional; settings: HT-29, 48 h, read-out: GI; summary of the method: as §1

| Structure (SMILES) | inhibition of growth at 10 µM [%] |
| --- | --- |
| CC(C(=O)Nc1nccs1)N1CCN(C)CC1 (stereo not drawn) | < 10 |
| Cc1csc(NC(=O)C(C)N2CCN(C)CC2)n1 (stereo not drawn) | < 10 |

test system: NCI-H460; experiment: Growth inhibition of human NCI-H460 cells at 10 uM after 48 hrs by coulter counter analysis; type: functional; settings: NCI-H460, 48 h, read-out: GI; summary of the method: as §1

| Structure (SMILES) | inhibition of growth at 10 µM [%] |
| --- | --- |
| CC(C(=O)Nc1nccs1)N1CCN(C)CC1 (stereo not drawn) | < 10 |
| Cc1csc(NC(=O)C(C)N2CCN(C)CC2)n1 (stereo not drawn) | < 10 |

test system: SNB-19; experiment: Growth inhibition of human SNB19 cells at 10 uM after 48 hrs by coulter counter analysis; type: functional; settings: SNB-19, 48 h, read-out: GI; summary of the method: as §1

| Structure (SMILES) | inhibition of growth at 10 µM [%] |
| --- | --- |
| CC(C(=O)Nc1nccs1)N1CCN(C)CC1 (stereo not drawn) | < 10 |
| Cc1csc(NC(=O)C(C)N2CCN(C)CC2)n1 (stereo not drawn) | < 10 |

test system: CCRF-CEM; experiment: Growth inhibition of human CCRF-CEM cells at 10 uM after 48 hrs by coulter counter analysis; type: functional; settings: read-out: GI; summary of the method: as §1

| Structure (SMILES) | inhibition of growth at 10 µM [%] |
| --- | --- |
| CC(C(=O)Nc1nccs1)N1CCN(C)CC1 (stereo not drawn) | < 10 |
| Cc1csc(NC(=O)C(C)N2CCN(C)CC2)n1 (stereo not drawn) | 41.1 |

test system: 786-0; experiment: Growth inhibition of human 786-0 cells at 10 uM after 48 hrs by coulter counter analysis; type: functional; settings: 786-0, 48 h, read-out: GI; summary of the method: as §1

| Structure (SMILES) | inhibition of growth at 10 µM [%] |
| --- | --- |
| CC(C(=O)Nc1nccs1)N1CCN(C)CC1 (stereo not drawn) | < 10 |
| Cc1csc(NC(=O)C(C)N2CCN(C)CC2)n1 (stereo not drawn) | < 10 |

test system: SK-MEL-28; experiment: Growth inhibition of human SK-MEL-28 cells at 10 uM after 48 hrs by coulter counter analysis; type: functional; settings: SK-MEL-28, 48 h, read-out: GI; summary of the method: as §1

| Structure (SMILES) | inhibition of growth at 10 µM [%] |
| --- | --- |
| CC(C(=O)Nc1nccs1)N1CCN(C)CC1 (stereo not drawn) | < 10 |
| Cc1csc(NC(=O)C(C)N2CCN(C)CC2)n1 (stereo not drawn) | < 10 |

test system: K562; experiment: Growth inhibition of human K562 cells at 10 uM after 48 hrs by coulter counter analysis; type: functional; settings: K562, 48 h, read-out: GI; summary of the method: as §1

| Structure (SMILES) | inhibition of growth at 10 µM [%] |
| --- | --- |
| CC(C(=O)Nc1nccs1)N1CCN(C)CC1 (stereo not drawn) | < 10 |
| Cc1csc(NC(=O)C(C)N2CCN(C)CC2)n1 (stereo not drawn) | < 10 |

test system: TK-10; experiment: Growth inhibition of human TK10 cells at 10 uM after 48 hrs by coulter counter analysis; type: functional; settings: TK-10, 48 h, read-out: GI; summary of the method: as §2

| Structure (SMILES) | inhibition of growth at 10 µM [%] |
| --- | --- |
| CC(C(=O)Nc1nccs1)N1CCN(C)CC1 (stereo not drawn) | < 10 |
| Cc1csc(NC(=O)C(C)N2CCN(C)CC2)n1 (stereo not drawn) | < 10 |

test system: RXF 393; experiment: Growth inhibition of human RXF393 cells at 10 uM after 48 hrs by coulter counter analysis; type: functional; settings: RXF 393, 48 h, read-out: GI; summary of the method: as §1

| Structure (SMILES) | inhibition of growth at 10 µM [%] |
| --- | --- |
| CC(C(=O)Nc1nccs1)N1CCN(C)CC1 (stereo not drawn) | < 10 |
| Cc1csc(NC(=O)C(C)N2CCN(C)CC2)n1 (stereo not drawn) | < 10 |

test system: A498; experiment: Growth inhibition of human A498 cells at 10 uM after 48 hrs by coulter counter analysis; type: functional; settings: A498, 48 h, read-out: GI; summary of the method: as §1

| Structure (SMILES) | inhibition of growth at 10 µM [%] |
| --- | --- |
| CC(C(=O)Nc1nccs1)N1CCN(C)CC1 (stereo not drawn) | < 10 |
| Cc1csc(NC(=O)C(C)N2CCN(C)CC2)n1 (stereo not drawn) | < 10 |

test system: CAKI-1; experiment: Growth inhibition of human Caki1 cells at 10 uM after 48 hrs by coulter counter analysis; type: functional; settings: CAKI-1, 48 h, read-out: GI; summary of the method: as §1

| Structure (SMILES) | inhibition of growth at 10 µM [%] |
| --- | --- |
| CC(C(=O)Nc1nccs1)N1CCN(C)CC1 (stereo not drawn) | < 10 |
| Cc1csc(NC(=O)C(C)N2CCN(C)CC2)n1 (stereo not drawn) | < 10 |
